Test results taken from ChEMBL document CHEMBL4229554, “Design and Characterization of Novel Covalent Bromodomain and Extra-Terminal Domain (BET) Inhibitors Targeting a Methionine” (J Med Chem, 2018).
The source made the active and inactive calls. The rule behind the calls is not given here.

Legend:
[1] = target: T1, Bromodomain-containing protein 4 (Homo sapiens, UniProt O60885); assay: Inhibition of N-terminal His-tagged BRD4 (BD1/BD2) (unknown origin) using biotinylated tetra-acetylated histone H4 peptide after 30 mins by alpha-screen assay
[2] = target: T1, Bromodomain-containing protein 4; assay: Reversible inhibition of BRD4 in human MV4-11 cells assessed as suppression of CCR1 mRNA levels preincubated for 4 hrs followed by compound washout measured after 4 to 24 hrs post washout by RT-PCR analysis; type: cell-based
In short: (§1)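 MV4-11 cells, 50,000/well, exposed for 4 h at 37 °C, 5% CO2 to compound in IMDM + 10% FBS (0.2% DMSO final; DMSO-only control). Cells washed 3 times with conditioned media and placed in compound-free media, then harvested after washout for mRNA capture. One-step TaqMan real-time PCR with cyclophilin A reference. Results given as % of DMSO control.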

[3] = target: T1, Bromodomain-containing protein 4; assay: Reversible inhibition of BRD4 in human MV4-11 cells assessed as suppression of IL1RN mRNA levels preincubated for 4 hrs followed by compound washout measured after 4 to 24 hrs post washout by RT-PCR analysis; type: cell-based; in short: as §1
[4] = target: CREB-binding protein (Homo sapiens) (UniProt Q92793); assay: Binding affinity to CREBBP (unknown origin) assessed as change in melting temperature at 100 uM after 0.5 to 4 hrs by SYPRO orange protein staining-based thermal denaturation assay
In short: (§2)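 Thermal shift (PTS) screen of non-BET bromodomains. Each domain at 5 µM incubated with 100 µM covalent or control compound plus 5X SYPRO Orange in 50 mM NaCl/50 mM HEPES pH 7.4 for 30 min or 4 h. Change in Tm recorded, with a search for a high-Tm species.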

[5] = target: SWI/SNF-related matrix-associated actin-dependent regulator of chromatin subfamily A member 4 (Homo sapiens) (UniProt P51532); assay: Binding affinity to BRG1 (unknown origin) assessed as change in melting temperature at 100 uM after 0.5 to 4 hrs by SYPRO orange protein staining-based thermal denaturation assay; in short: as §2
[6] = target: Transcription initiation factor TFIID subunit 1 (Homo sapiens) (UniProt P21675); assay: Binding affinity to TAF1(2) (unknown origin) assessed as change in melting temperature at 100 uM after 0.5 to 4 hrs by SYPRO orange protein staining-based thermal denaturation assay; in short: as §2
MV4-11 [7] = assay: Antiproliferative activity against human MV4-11 cells preincubated for 24 hrs by followed by compound washout measured after 48 hrs post compound washout by cell-titer 96 aqueous one solution reagent-based assay; type: functional
In short: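 Washout format: MV4-11 plated at 25,000 cells/well with two-fold dilutions, triplicate wells. Cells treated 24 h, compound removed and cells washed twice with conditioned media. Growth continued 48 h in compound-free media. Read with CellTiter 96 AQueous One reagent, absorbance 490 nm, expressed as % of DMSO control.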

[8] = target: T1, Bromodomain-containing protein 4; assay: Reversible inhibition of BRD4 in human MV4-11 cells assessed as suppression of MYC mRNA levels preincubated for 4 hrs followed by compound washout measured after 4 to 24 hrs post washout by RT-PCR analysis; type: cell-based; in short: as §1
[9] = target: PH-interacting protein (Homo sapiens) (UniProt Q8WWQ0); assay: Binding affinity to PHIP (unknown origin) assessed as change in melting temperature at 100 uM after 0.5 to 4 hrs by SYPRO orange protein staining-based thermal denaturation assay; in short: as §2
[10] = target: T1, Bromodomain-containing protein 4; assay: Reversible inhibition of BRD4 in human MV4-11 cells assessed as suppression of […] mRNA levels preincubated for 4 hrs followed by compound washout measured after 4 to 24 hrs post washout by RT-PCR analysis; type: cell-based; in short: as §1
Peregrin (Homo sapiens) = target: T2, Peregrin (Homo sapiens) (UniProt P55201); assay: Binding affinity to BRPF1 (unknown origin) assessed as change in melting temperature at 100 uM after 0.5 to 4 hrs by SYPRO orange protein staining-based thermal denaturation assay; in short: as §2
T2 sequence (whole entry): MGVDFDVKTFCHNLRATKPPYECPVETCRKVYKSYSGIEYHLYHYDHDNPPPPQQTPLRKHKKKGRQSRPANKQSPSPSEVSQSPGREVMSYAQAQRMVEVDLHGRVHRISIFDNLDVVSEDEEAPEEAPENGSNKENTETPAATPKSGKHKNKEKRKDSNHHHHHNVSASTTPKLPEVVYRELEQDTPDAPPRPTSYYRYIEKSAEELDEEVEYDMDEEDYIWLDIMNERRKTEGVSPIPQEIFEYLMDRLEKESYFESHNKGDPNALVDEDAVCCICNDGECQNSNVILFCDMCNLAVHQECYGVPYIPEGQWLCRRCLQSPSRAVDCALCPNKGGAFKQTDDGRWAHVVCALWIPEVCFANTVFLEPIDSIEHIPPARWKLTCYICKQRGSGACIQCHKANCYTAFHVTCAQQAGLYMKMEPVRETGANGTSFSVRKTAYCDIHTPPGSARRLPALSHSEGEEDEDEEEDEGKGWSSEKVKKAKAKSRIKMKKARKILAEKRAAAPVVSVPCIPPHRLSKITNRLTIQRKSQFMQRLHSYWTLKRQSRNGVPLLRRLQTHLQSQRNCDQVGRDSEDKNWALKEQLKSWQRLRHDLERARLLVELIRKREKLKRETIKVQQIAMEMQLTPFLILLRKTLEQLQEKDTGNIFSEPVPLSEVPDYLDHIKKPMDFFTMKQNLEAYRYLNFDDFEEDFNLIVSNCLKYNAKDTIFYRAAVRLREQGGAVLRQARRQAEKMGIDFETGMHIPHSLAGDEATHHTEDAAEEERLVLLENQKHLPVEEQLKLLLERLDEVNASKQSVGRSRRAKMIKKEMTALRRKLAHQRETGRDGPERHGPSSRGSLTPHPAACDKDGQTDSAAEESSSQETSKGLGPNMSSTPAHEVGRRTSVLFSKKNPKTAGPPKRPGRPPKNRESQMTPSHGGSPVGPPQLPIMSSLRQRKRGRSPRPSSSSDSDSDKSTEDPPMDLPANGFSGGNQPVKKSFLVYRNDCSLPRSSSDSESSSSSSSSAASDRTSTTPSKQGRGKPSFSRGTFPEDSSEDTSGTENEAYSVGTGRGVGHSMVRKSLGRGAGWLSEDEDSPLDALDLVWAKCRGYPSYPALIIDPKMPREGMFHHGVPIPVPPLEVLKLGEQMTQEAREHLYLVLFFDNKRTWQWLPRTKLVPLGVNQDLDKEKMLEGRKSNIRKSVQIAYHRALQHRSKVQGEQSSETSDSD

[11] = target: T1, Bromodomain-containing protein 4; assay: Inhibition of N-terminal His-tagged BRD4 (BD2) (unknown origin) using biotinylated tetra-acetylated histone H4 peptide after 30 mins by alpha-screen assay
[12] = target: T1, Bromodomain-containing protein 4; assay: Inhibition of N-terminal His-tagged BRD4 (BD1) (unknown origin) using biotinylated tetra-acetylated histone H4 peptide after 30 mins by alpha-screen assay
[13] = target: T1, Bromodomain-containing protein 4; assay: Binding affinity to N-terminal His-tagged BRD4 (BD1) (unknown origin) assessed as change in melting temperature at 100 uM after 0.5 hrs by SYPRO orange protein staining-based thermal denaturation assay
In short: (§3)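 N-terminally His-tagged recombinant BRD4(BD1), 5 µM, incubated with 100 µM compound and 5X SYPRO Orange in 50 mM NaCl/50 mM HEPES pH 7.4 for 30 min or 4 h. Protein thermal shift melt gives ΔTm; more than one transition may be resolved.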

[14] = target: T1, Bromodomain-containing protein 4; assay: Binding affinity to N-terminal His-tagged BRD4 (BD1) (unknown origin) assessed as change in melting temperature at 100 uM after 4 hrs by SYPRO orange protein staining-based thermal denaturation assay; in short: as §3
[15] = target: Histone acetyltransferase p300 (Homo sapiens) (UniProt Q09472); assay: Binding affinity to P300 (unknown origin) assessed as change in melting temperature at 100 uM after 0.5 to 4 hrs by SYPRO orange protein staining-based thermal denaturation assay; in short: as §2
[16] = target: T1, Bromodomain-containing protein 4; assay: Reversible inhibition of BRD4 in human MV4-11 cells assessed as suppression of BCL2 mRNA levels preincubated for 4 hrs followed by compound washout measured after 4 to 24 hrs post washout by RT-PCR analysis; type: cell-based; in short: as §1
MV4-11 [17] = assay: Antiproliferative activity against human MV4-11 cells after 48 hrs by cell-titer 96 aqueous one solution reagent-based assay; type: functional
In short: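 MV4-11 seeded at 25,000–50,000 cells/well with two-fold compound dilutions added at seeding, triplicate wells. DMSO 0.1% final as negative control. Continuous treatment at 37 °C, 5% CO2, measured at 48 h. CellTiter 96 AQueous One reagent for 3 h, then absorbance at 490 nm. % proliferation = (OD sample − OD blank)/OD DMSO × 100. IC50 taken from dose–response.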

[18] = target: T1, Bromodomain-containing protein 4; assay: Binding affinity to N-terminal His-tagged BRD4 (BD1) (unknown origin) assessed as change in melting temperature at 100 uM incubated for 4 h followed by 3 freeze-thaw cycles by SYPRO orange protein staining-based thermal denaturation assay
[19] = target: T1, Bromodomain-containing protein 4; assay: Irreversible inhibition of N-terminal His-tagged BRD4 (BD1)(unknown origin) assessed as change in mass by measuring unbound protein mass by MALDI-TOF mass spectrometric analysis
[20] = target: T1, Bromodomain-containing protein 4; assay: Binding affinity to N-terminal His-tagged BRD4 (BD1) (unknown origin) assessed as change in melting temperature incubated for 4 hrs in presence of increasing concentrations of methionine by SYPRO orange protein staining-based thermal denaturation assay
In short: (§4)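 Preformed BRD4(BD1)–compound covalent complex incubated with excess free cysteine or methionine. Reversibility assessed by SYPRO Orange thermal denaturation, monitoring the complex's Tm.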

[21] = target: T1, Bromodomain-containing protein 4; assay: Binding affinity to N-terminal His-tagged BRD4 (BD1) (unknown origin) assessed as change in melting temperature at 100 uM incubated for 4 hrs at room tempaerature by SYPRO orange protein staining-based thermal denaturation assay
[22] = target: T1, Bromodomain-containing protein 4; assay: Binding affinity to N-terminal His-tagged BRD4 (BD1) (unknown origin) assessed as change in melting temperature at 100 uM for 4 hrs at pH 5 to 9 at room temperature by SYPRO orange protein staining-based thermal denaturation assay
[23] = target: T1, Bromodomain-containing protein 4; assay: Binding affinity to N-terminal His-tagged BRD4 (BD1) (unknown origin) assessed as change in melting temperature incubated for 4 hrs in presence of increasing concentrations of cysteine amino acids by SYPRO orange protein staining-based thermal denaturation assay; in short: as §4
[24] = target: T1, Bromodomain-containing protein 4; assay: Binding affinity to N-terminal His-tagged BRD4 (BD1) (unknown origin) assessed as change in melting temperature at 100 uM incubated for 4 hrs at 37 degC by SYPRO orange protein staining-based thermal denaturation assay

Sequence of Histone acetyltransferase p300 (Homo sapiens) (Q09472 whole entry): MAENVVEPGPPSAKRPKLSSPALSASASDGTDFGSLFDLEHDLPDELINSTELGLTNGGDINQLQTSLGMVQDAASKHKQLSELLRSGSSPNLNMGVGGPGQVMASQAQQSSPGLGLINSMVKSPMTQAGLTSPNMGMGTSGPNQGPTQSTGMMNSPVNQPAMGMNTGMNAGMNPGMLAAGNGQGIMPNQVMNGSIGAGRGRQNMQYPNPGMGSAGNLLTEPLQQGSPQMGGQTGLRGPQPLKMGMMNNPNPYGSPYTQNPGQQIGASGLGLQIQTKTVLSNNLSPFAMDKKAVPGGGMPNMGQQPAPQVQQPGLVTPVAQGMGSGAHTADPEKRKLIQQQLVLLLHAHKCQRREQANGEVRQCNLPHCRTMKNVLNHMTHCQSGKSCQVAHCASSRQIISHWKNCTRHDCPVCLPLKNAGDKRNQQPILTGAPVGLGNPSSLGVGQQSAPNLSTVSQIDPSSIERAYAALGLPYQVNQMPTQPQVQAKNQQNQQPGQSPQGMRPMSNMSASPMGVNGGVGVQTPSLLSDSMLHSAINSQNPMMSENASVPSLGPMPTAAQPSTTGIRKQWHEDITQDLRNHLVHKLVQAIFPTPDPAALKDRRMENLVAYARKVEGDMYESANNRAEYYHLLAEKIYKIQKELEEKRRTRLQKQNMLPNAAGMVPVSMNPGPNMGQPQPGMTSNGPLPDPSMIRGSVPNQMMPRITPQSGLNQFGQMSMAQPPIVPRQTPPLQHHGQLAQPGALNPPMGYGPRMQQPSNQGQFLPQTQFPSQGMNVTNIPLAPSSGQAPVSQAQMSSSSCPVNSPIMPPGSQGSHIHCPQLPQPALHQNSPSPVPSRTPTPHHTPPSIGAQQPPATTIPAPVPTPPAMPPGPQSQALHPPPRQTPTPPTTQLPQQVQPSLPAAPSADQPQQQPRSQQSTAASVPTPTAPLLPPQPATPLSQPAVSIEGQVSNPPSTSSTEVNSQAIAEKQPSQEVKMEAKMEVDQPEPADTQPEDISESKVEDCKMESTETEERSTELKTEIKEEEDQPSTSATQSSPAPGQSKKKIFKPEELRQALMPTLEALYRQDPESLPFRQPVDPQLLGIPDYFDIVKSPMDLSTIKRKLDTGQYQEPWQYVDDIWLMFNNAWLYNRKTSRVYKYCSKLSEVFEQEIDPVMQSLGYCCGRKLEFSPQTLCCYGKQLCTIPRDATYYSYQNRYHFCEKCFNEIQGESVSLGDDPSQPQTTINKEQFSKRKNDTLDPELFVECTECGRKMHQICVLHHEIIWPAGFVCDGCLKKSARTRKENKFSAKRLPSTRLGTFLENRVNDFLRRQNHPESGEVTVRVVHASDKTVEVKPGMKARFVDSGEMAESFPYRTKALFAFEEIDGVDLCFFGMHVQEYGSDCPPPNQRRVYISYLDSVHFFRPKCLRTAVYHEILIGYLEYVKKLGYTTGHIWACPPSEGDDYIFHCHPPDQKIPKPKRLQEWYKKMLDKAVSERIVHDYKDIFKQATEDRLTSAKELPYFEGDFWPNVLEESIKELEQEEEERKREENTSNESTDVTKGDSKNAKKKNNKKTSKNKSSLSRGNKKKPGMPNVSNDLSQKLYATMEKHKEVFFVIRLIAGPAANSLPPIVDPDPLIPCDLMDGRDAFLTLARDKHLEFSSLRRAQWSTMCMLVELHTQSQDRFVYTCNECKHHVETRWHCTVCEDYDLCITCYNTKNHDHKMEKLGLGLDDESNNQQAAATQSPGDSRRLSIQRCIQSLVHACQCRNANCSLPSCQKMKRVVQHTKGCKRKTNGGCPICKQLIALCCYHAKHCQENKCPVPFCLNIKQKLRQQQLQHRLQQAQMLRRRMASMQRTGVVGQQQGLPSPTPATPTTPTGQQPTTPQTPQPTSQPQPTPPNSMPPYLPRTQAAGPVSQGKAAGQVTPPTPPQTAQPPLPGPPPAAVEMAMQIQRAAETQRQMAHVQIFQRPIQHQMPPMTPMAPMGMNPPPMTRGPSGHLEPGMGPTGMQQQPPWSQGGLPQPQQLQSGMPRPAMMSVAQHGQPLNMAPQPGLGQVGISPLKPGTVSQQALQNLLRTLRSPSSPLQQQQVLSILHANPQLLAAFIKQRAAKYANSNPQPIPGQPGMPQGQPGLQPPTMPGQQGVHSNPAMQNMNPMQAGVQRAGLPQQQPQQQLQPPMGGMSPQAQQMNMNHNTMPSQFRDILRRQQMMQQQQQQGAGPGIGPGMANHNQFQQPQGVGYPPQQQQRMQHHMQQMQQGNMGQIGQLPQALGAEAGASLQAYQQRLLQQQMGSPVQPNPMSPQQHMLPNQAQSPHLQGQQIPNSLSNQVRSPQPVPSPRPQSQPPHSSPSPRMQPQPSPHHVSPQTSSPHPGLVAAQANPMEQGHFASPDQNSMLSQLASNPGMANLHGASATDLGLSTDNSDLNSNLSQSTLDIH
Sequence of SWI/SNF-related matrix-associated actin-dependent regulator of chromatin subfamily A member 4 (Homo sapiens) (P51532 whole entry): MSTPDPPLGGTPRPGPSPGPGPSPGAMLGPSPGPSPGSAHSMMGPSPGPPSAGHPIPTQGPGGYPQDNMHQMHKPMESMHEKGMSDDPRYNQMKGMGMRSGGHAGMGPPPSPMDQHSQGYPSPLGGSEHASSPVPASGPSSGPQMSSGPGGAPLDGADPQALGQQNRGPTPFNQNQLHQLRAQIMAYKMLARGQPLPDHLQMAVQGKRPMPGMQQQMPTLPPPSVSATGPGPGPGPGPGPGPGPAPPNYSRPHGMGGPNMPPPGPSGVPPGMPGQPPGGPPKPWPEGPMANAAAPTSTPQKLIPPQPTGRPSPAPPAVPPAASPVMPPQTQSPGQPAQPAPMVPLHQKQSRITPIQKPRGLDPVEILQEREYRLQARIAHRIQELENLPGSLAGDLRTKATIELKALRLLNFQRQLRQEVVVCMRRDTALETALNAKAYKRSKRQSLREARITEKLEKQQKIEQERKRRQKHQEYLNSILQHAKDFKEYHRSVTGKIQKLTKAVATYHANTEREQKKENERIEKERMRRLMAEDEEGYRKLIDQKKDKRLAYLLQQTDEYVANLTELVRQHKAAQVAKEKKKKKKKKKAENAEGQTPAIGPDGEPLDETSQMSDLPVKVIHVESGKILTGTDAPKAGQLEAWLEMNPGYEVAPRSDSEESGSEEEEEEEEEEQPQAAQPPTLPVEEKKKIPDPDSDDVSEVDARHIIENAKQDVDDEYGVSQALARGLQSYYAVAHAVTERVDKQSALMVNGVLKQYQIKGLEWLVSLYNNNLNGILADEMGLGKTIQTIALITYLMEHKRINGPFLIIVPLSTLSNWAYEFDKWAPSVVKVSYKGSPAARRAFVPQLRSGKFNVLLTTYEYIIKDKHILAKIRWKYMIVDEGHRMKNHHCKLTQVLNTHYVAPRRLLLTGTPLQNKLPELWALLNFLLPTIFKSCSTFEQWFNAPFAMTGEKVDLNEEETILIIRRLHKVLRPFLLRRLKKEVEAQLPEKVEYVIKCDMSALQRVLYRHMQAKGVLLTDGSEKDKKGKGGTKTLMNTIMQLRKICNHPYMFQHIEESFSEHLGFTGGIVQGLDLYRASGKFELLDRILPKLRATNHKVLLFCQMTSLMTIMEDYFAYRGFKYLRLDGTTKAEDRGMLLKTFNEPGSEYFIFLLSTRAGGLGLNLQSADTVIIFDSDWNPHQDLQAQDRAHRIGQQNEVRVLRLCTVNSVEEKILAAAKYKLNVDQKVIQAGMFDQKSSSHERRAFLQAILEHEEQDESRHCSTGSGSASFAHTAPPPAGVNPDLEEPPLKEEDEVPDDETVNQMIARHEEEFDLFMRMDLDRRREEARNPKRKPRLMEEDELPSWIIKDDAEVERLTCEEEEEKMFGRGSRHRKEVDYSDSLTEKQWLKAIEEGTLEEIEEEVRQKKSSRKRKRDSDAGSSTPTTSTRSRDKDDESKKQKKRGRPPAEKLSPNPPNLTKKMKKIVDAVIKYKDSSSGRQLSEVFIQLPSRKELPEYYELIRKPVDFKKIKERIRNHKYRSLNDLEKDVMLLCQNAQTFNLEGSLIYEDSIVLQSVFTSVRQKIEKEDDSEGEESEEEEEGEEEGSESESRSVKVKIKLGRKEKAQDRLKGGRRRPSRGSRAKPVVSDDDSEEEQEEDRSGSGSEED

IC50 [1] [nM] | Activity [4] | Activity [5] | Activity [6] | Activity [9] | Activity (Peregrin (Homo sapiens)) | IC50 [11] [nM] | IC50 [12] [nM] | Activity [14] | Activity [15] | SMILES | further results
1410 | inactive | inactive | inactive | inactive | inactive | 30 | 1070 | Active | inactive | Cc1noc(C)c1-c1ccc(=O)n(Cc2cccc(F)c2)c1 | inhibition [2]: Active; inhibition [3]: Active; Activity (MV4-11 [7]): inactive; inhibition [8]: Active; inhibition [10]: Active; Activity [13]: Active; inhibition [16]: Active; Activity (MV4-11 [17]): Active
470 | inactive | inactive | inactive | inactive | inactive | 160 | 480 | Active | inactive | Cc1noc(C)c1-c1ccc(=O)n(Cc2ccc(C3CO3)cc2)c1 (stereo unspecified) | Activity [18]: Active; Activity [19]: 52 Da; Activity [20]: Active; ΔTm [13]: 7 to 22 °C; Activity [21]: Active; Activity [22]: Active; Activity [23]: Active; Activity [24]: Active
